The subject of test [1] is Rattus norvegicus. The test is described as follows: Estrogenic activity in uterus of ovariectomized Sprague-Dawley rat assessed as increase in uterus weight at 0.1 mg/kg, iv administered three times per week for 4 weeks on the first, second, and fifth days. It is filed as functional, organism-based. On the set-up: dose 0.1 mg/kg. The procedure, abridged:
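Female SD rats, 7 weeks old on arrival, were housed 4 weeks, weight-matched into groups, and bilaterally ovariectomized, with sham-operated controls. Conjugate was given iv at 0.1 mg/kg the day after surgery in 1% carboxymethyl cellulose plus 1% citrate buffer. Uterine weight was the read-out.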

Test [2] has as its system Rattus norvegicus. Description: Estrogenic activity in bone of ovariectomized Sprague-Dawley rat assessed as increase in bone mass at 0.1 mg/kg, iv administered three times per week for 4 weeks on the first, second, and fifth days. On the set-up: dose 0.1 mg/kg. It counts as functional, organism-based. In short, it runs like this:
(§1)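 Female SD rats, 7 weeks old on arrival, were housed 4 weeks and assigned to groups matched for mean body weight. All except sham controls were bilaterally ovariectomized. The next day they received conjugate at 0.1 mg/kg iv in 1% carboxymethyl cellulose plus 1% citrate buffer. Bone effect was read as secondary-spongiosa bone volume of the left tibia and ash weight of the right femur.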

In test [3] the test system is Rattus norvegicus. The test is described as follows: Bisphosphonate activity in ovariectomized Sprague-Dawley rat assessed as suppression of Ca2+ ion release from bone at 0.1 mg/kg, iv administered three times per week for 4 weeks on the first, second, and fifth days. On the set-up: dose 0.1 mg/kg. It counts as functional, organism-based. In short, it runs like this:
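In rats, bisphosphonate activity was measured as suppression of PTHrp-induced Ca2+ ion release from bone.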

Test [4] addresses T1, Estrogen receptor (Rattus norvegicus) (UniProt P06211).
T1 sequence (whole entry): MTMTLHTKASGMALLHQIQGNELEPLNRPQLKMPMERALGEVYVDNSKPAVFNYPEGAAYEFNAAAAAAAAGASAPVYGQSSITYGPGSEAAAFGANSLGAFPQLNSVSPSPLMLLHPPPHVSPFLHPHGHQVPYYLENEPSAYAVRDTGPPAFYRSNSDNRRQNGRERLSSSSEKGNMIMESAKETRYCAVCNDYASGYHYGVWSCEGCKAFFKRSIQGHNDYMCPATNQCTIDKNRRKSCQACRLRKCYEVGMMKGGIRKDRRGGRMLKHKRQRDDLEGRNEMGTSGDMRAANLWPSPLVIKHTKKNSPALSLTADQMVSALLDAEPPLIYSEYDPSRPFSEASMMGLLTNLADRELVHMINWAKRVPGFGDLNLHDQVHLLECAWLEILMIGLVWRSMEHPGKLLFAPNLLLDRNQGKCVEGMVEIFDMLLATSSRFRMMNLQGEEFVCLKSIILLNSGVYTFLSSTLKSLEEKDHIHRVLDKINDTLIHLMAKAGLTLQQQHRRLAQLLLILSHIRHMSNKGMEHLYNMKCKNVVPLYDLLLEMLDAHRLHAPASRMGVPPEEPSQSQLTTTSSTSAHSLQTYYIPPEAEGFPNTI
The test is described as follows: Ratio of binding affinity of compound to estradiol at rat uterus estrogen receptor by competitive binding assay.

Test [5] relates to Rattus norvegicus. Description: Estrogenic activity in bone of ovariectomized Sprague-Dawley rat assessed as increase in bone mass at 0.1 mg/kg, iv administered three times per week for 4 weeks on the first, second, and fifth days co-administered with antiestrogen fulvaestrant. It is filed as functional, organism-based. On the set-up: dose 0.1 mg/kg. The procedure, abridged: as §1

SMILES strings stand for the structures. Calls of active or inactive are those of the source. The calls are words filed in the database; no cut-off is given here.

Regarding `C[C@]12CC[C@@H]3c4ccc(OC(=O)CC(=O)NC(P(=O)(O)O)P(=O)(O)O)cc4CC[C@H]3[C@@H]1CC[C@@H]2O`, in the test with Rattus norvegicus [1], the outcome was inactive.
On to `C[C@]12CC[C@@H]3c4ccc(O)cc4CC[C@H]3[C@@H]1CC[C@@H]2OC(=O)CCNC(=O)NC(P(=O)(O)O)P(=O)(O)O`, for which the result with Rattus norvegicus [1] was inactive.
On the same count and under the same terms, for `C[C@]12CC[C@@H]3c4ccc(O)cc4CC[C@H]3[C@@H]1CC[C@@H]2OC(=O)c1ccccc1C(=O)NC(P(=O)(O)O)P(=O)(O)O` the value was “inactive”.
In the case of `C[C@]12CC[C@@H]3c4ccc(O)cc4CC[C@H]3[C@@H]1CC[C@@H]2O`, the result with Rattus norvegicus [1] and in the test with Rattus norvegicus [2] was Active.
With `C[C@]12CC[C@@H]3c4ccc(O)cc4CC[C@H]3[C@@H]1CC[C@@H]2OC(=O)CC(=O)NC(P(=O)(O)O)P(=O)(O)O`, the result in the test on Rattus norvegicus [1] was inactive.
`C[C@]12CC[C@@H]3c4ccc(OC(=O)NCCC(=O)NC(P(=O)(O)O)P(=O)(O)O)cc4CC[C@H]3[C@@H]1CC[C@@H]2O`: the outcome in the test with Rattus norvegicus [1], in the test with Rattus norvegicus [3] and in the test with Rattus norvegicus [5] was inactive. Further, the outcome in the test on Rattus norvegicus [2] was Active. The Ratio in test [4] came out at 2000.
For the molecule `CC(C)(C(=O)NC(P(=O)(O)O)P(=O)(O)O)C(=O)O[C@H]1CC[C@H]2[C@@H]3CCc4cc(O)ccc4[C@H]3CC[C@]12C`, in the test on Rattus norvegicus [1], the result was inactive.
